According to the array DNA melting data of Ke et al. (doi:10.1101/2024.01.08.574731):

Assays:
[1] = folding enthalpy; higher = less favourable; fluorescence melt of hairpins on a sequencing array, two-state fit; settings: sodium 0.088 M
Method in brief: (§1)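 On a sequenced MiSeq flow cell, library hairpins with annealed Cy3 and quencher oligos were imaged for Cy3 fluorescence in 2.5 °C steps up to 60 °C, in 50 mM Na-HEPES pH 8.0, 25 mM NaCl. Normalisation used pre-quench Cy3 and control constructs. Bootstrapped two-state fits gave melting temperature and folding enthalpy, combined by inverse variance across four replicates and with fitted temperatures raised by 9.35 °C to match UV melts.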

[2] = melting temperature; fluorescence melt of hairpins on a sequencing array, two-state fit, raised by 9.35 °C to match UV melts; settings: sodium 0.088 M
Method in brief: as §1

Sequence | folding enthalpy [1] | Tm [2]
GGAAGGTCGAAAGACTCC (((..(((....)))))) | -13.8 kcal/mol | 33.1 °C
GTCCCTACGAAAGTAGAC (((..(((....)))))) | -9.91 kcal/mol | 25.9 °C
GTGTTTGGAAACAAATGC (..((((....))))..) | -21.7 kcal/mol | 34.8 °C
GTGCGTCGAAAGACCAC (((.(((....)))))) | -29.6 kcal/mol | 56.2 °C
GAGTTAGGAAACTAACTC (((((((....))))))) | -36.3 kcal/mol | 54.8 °C
GATCCGTCGACGGATC ((((((....)))))) | -48.8 kcal/mol | 61.9 °C
GCTATCGGAAACAATAGC (((((.(....).))))) | -18.3 kcal/mol | 35.1 °C
GCACCGCGAAAGCGCTGC (((.(((....))).))) | -31.9 kcal/mol | 50.3 °C
GCAAGTGGAAACACTTAC (.(((((....))))).) | -18.7 kcal/mol | 34.6 °C
GGGCTTCGAAAGAATCCC (((.(((....))).))) | -33 kcal/mol | 46.4 °C
GATCCCTGTGGGGATC ((((((....)))))) | -41.6 kcal/mol | 65.3 °C
GTTCACCGAAAGGTAAAC (((.(((....))).))) | -20.4 kcal/mol | 40.5 °C
GGTCATGCGAAAGCAACC (((..(((....)))))) | -8.01 kcal/mol | 27 °C
GGTATCGAAAGATAAACC ((((((....)))..))) | -18.4 kcal/mol | 30.4 °C
GGCCATGGAAACATGGTC (.(((((....))))).) | -36.2 kcal/mol | 54.9 °C
GGACGCCGAAAGGCTCC (((.(((....)))))) | -19.7 kcal/mol | 54.3 °C
GGTCTCGAAAGAGCTACC ((((((....)))..))) | -13.9 kcal/mol | 36 °C
GATCCTTAGCAGGATC ((((((....)))))) | -38 kcal/mol | 48.8 °C
GCAGCTGGAAACAGCCGC ((.((((....)))).)) | -29.3 kcal/mol | 50.6 °C
GCTCCCGAAAGGGCTAGC ((((((....)))..))) | -12.8 kcal/mol | 38.6 °C
ATCTTGAAAAAGAT (((((....))))) | -9.95 kcal/mol | 32.9 °C
GCGAGCAATCGC ((((....)))) | -23.8 kcal/mol | 62.2 °C
GTGGTTACGAAAGTACAC (((..(((....)))))) | -20.7 kcal/mol | 35.5 °C
GTTAACCGAAAGGTCAAC (((.(((....))).))) | -20.5 kcal/mol | 37.7 °C

Sequence | folding enthalpy [1] | Tm [2]
GGTCGCCGAAAGGCACC (((.(((....)))))) | -12.6 kcal/mol | 55.3 °C
GTTTACCGAAAGGTCAAC (((.(((....))).))) | -24.8 kcal/mol | 39.1 °C
GGAGGGGCGAAAGCCTCC (((..(((....)))))) | -13.4 kcal/mol | 44.8 °C
GATCTAGGTTAGATC ((((((...)))))) | -28.5 kcal/mol | 39.2 °C
GTGCGAGGAAACCCGCAC (((((.(....).))))) | -34.6 kcal/mol | 58.1 °C
GCGTTGGGAAACCAGTGC ((..(((....)))..)) | -24.1 kcal/mol | 36.5 °C
GATCGGGATGCCGATC ((((((....)))))) | -42.1 kcal/mol | 57.4 °C
GATCGACAAATCGATC ((((((....)))))) | -31.2 kcal/mol | 48.1 °C
GGTCGAGGAAACTTGACC ((((.((....)).)))) | -32 kcal/mol | 51.9 °C
GCGATCGGTCGC ((((....)))) | -31.6 kcal/mol | 48.5 °C
GCTAATGGAAACATTAGC (((((((....))))))) | -45.4 kcal/mol | 56 °C
GATCGCATGGGCGATC ((((((....)))))) | -40.5 kcal/mol | 68.5 °C
GCGGCAGGAAACCGCCAC (.(((.(....).))).) | -12.7 kcal/mol | 47.5 °C
GATCTTATCGAAGATC ((((((....)))))) | -20.8 kcal/mol | 38.7 °C
GAGTCTACGAAAGTACTC (((..(((....)))))) | -15 kcal/mol | 27.2 °C
GGTAGCCGAAAGGCACC (((.(((....)))))) | -18.7 kcal/mol | 57.5 °C
GTAGACACGAAAGTGTAC (((..(((....)))))) | -10.5 kcal/mol | 32 °C
GCGGAACCCCGC ((((....)))) | -21 kcal/mol | 51.3 °C
GACGGTGAAAACCGTC ((((((....)))))) | -32.1 kcal/mol | 68.5 °C
GGTCTGGGAAACTAGACC (((((.(....).))))) | -41.5 kcal/mol | 50.6 °C
GATCCAATCTGGATC ((((((...)))))) | -33.1 kcal/mol | 51.8 °C
GATCGTACGCACGATC ((((((....)))))) | -37.4 kcal/mol | 55.1 °C
GATCTCAGCTGAGATC ((((((....)))))) | -46.8 kcal/mol | 54.9 °C
GTTGTTGGAAACAACGAC ((.((((....)))).)) | -18.6 kcal/mol | 55.9 °C

Sequence | folding enthalpy [1] | Tm [2]
GTAACACCGAAAGGTTAC (((..(((....)))))) | -14.8 kcal/mol | 35.6 °C
GGTATGGGAAACTATACC (((((.(....).))))) | -26.6 kcal/mol | 41.4 °C
GATGCACGAAAGTGAATC (((.(((....))).))) | -23.4 kcal/mol | 50.8 °C
GCTAAACCGAAAGGTAGC (((..(((....)))))) | -26.1 kcal/mol | 44.5 °C
GATCGCTTCGGCGATC ((((((....)))))) | -35.6 kcal/mol | 67.6 °C
CGGAACGGAAACGTCCG (((.(((....)))))) | -30.1 kcal/mol | 47.8 °C
GGCCAAACGAAAGTTGCC (((..(((....)))))) | -22.6 kcal/mol | 44 °C
GCTTGGCGAAAGCGCAGC (((..((....))..))) | -12.8 kcal/mol | 43.5 °C
GATTTCGGAAACGGAATC ((((.((....)).)))) | -38.9 kcal/mol | 45 °C
GGCCAGCGAAAGCTTGCC (((.(((....))).))) | -50.7 kcal/mol | 55.5 °C
GGTGGCGAAAGCCATACC ((((((....)))..))) | -12 kcal/mol | 45.6 °C
GGGTATCGAAAGATTCCC (((.(((....))).))) | -30.6 kcal/mol | 48.8 °C
GCGGAGCGAAAGCCCAGC ((.(.((....)).).)) | -12.1 kcal/mol | 42.5 °C
GTACAGGGAAACCTGTGC (.(((((....))))).) | -20.9 kcal/mol | 49.8 °C
GTCTGGCGAAAGCCCGAC (((.(((....))).))) | -25.7 kcal/mol | 52.2 °C
GGCCCAGGAAACTGAGCC (((.(((....))).))) | -32.4 kcal/mol | 49 °C
GGGCTTGGAAACGAGTCC ((.((.(....).)).)) | -32.8 kcal/mol | 43.9 °C
GCGTCGCGAAAGCTTCGC (((..((....))..))) | -19.7 kcal/mol | 53.5 °C
GATCCCTGCGGGGATC ((((((....)))))) | -45.6 kcal/mol | 62 °C
GTCCTCGGAAACGGGGAC ((((.((....)).)))) | -45.3 kcal/mol | 55.7 °C
GAGGAAGAAATTCCTC ((((((....)))))) | -25 kcal/mol | 47.7 °C
GGGTGCGAAAGCATTCCC ((((((....)))..))) | -17.4 kcal/mol | 46.9 °C
GTGTTGCGAAAGCATCAC (((.(((....))).))) | -30.7 kcal/mol | 54 °C
GCTCGCGAAAGCGGAGC ((((((....))).))) | -22.9 kcal/mol | 67.9 °C

Sequence | folding enthalpy [1] | Tm [2]
GATCTTTCCAAGATC ((((((...)))))) | -37.1 kcal/mol | 47.7 °C
GGACGCGAAAGCGGATCC ((((((....)))..))) | -12.3 kcal/mol | 47.5 °C
GATCTCCGTGGAGATC ((((((....)))))) | -47.9 kcal/mol | 59.2 °C
TGCAGGAAACTGCA (((((....))))) | -19.6 kcal/mol | 51.8 °C
GATCGACGCATCGATC ((((((....)))))) | -32.6 kcal/mol | 52.6 °C
GCCCCGCGAAAGCGGTGC ((.((((....)))).)) | -15.7 kcal/mol | 61.5 °C
GTAAACGAAAGTTTATAC ((((((....)))..))) | -13.4 kcal/mol | 37.1 °C
GAACATGAAAATGTTC ((((((....)))))) | -28.9 kcal/mol | 52 °C
GATCTAGGTGTAGATC ((((((....)))))) | -31 kcal/mol | 42.9 °C
GCGTCACGAAAGTGTCGC (((.(((....))).))) | -42.4 kcal/mol | 63.4 °C
GTCGTTCGAAAGAAAGAC (((.(((....))).))) | -31.2 kcal/mol | 47.8 °C
GGCACTCCGAAAGGAGCC (((..(((....)))))) | -9.55 kcal/mol | 35.2 °C
GACCAAGGAAACCTGGTC (((((.(....).))))) | -33.4 kcal/mol | 47.2 °C
GCCTACGGAAACGTAAGC ((.((((....)))).)) | -19.8 kcal/mol | 36.1 °C
GGGTGCGAAAGCAATCCC ((((((....)))..))) | -21.8 kcal/mol | 50.6 °C
GATCAAACGATTGATC ((((((....)))))) | -25.3 kcal/mol | 39.9 °C
GATCAGGAATCTGATC ((((((....)))))) | -41.8 kcal/mol | 54.8 °C
GCGGTCGAAAGACCACGC ((((((....)))..))) | -17 kcal/mol | 57 °C
GTTTTGTCGAAAGACAAC (((..(((....)))))) | -12.8 kcal/mol | 37.5 °C
GACATCGAAAGATGTC ((((((....)))))) | -39.7 kcal/mol | 64.4 °C
GCGTATAACGC ((((...)))) | -21 kcal/mol | 56.4 °C
